Experimental data published in ChEMBL document CHEMBL4513216, “Probing the Open Global Health Chemical Diversity Library for Multistage-Active Starting Points for Next-Generation Antimalarials” (ACS Infect Dis, 2020).

Assay: Toxicity liver stage against HepG2, at 10uM
Type: cell-based
Parameters: test concentration 10 uM, cell line HepG2-A16-CD81EGFP
Settings: human, HepG2-A16-CD81EGFP cells; read-out: INHIBITION
Summary of the method: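 Uninfected HepG2-A16-CD81EGFP cells, 3 × 10^3 per well, 1536-well, plated on prespotted compound at 10 μM final, parasite-free screening media added to match infected plates; puromycin 10 μM positive, DMSO 0.5% negative; run in parallel with 48 h PbLuc assay at 37 °C, 5% CO2; viability by CellTiter-Glo luminescence, normalized to controls.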

With `CC(C)(C)CN1CCCC(O)(CN2CCc3[nH]ncc3C2)C1=O` (stereo unspecified) the cytotoxicity at 10 µM was -5.14%.

Molecule `CC(CNC(=O)c1cnccn1)Oc1cccc(Br)c1` (stereo unspecified) has a cytotoxicity at 10 µM of 1.25%.

Work on `COCCC(=O)N[C@H]1CC[C@H](Nc2nccc(-c3ccncc3)n2)C1` yielded a cytotoxicity at 10 µM of 11.5%.

Molecule `O=C(Nc1ccccc1F)C1CSCN1C(=O)CCc1ccco1` (stereo unspecified) has a cytotoxicity at 10 µM of -4.31%.

With `Cc1n[nH]c(C)c1-c1cnc(C2CCN(S(C)(=O)=O)CC2)cn1` the cytotoxicity at 10 µM was -1.57%.

Molecule `CN(CCCc1ccccc1)Cc1nc2c(cnn2C)c(=O)[nH]1` has a cytotoxicity at 10 µM of -9.56%.

For `CCN1CCN(C(=O)c2cnc3c(cnn3C3CCCC3)c2)CC1`, the cytotoxicity at 10 µM was -14.1%.

With `Cc1cc(-c2nccs2)nc(C2CCN(Cc3ccccn3)CC2)n1` the cytotoxicity at 10 µM was 7.73%.

`O=C(NCC1CC1)C1CN(C(=O)c2ccncc2)CC12CCOCC2` (stereo unspecified) gave a cytotoxicity at 10 µM of 0.381%.

Work on `Cc1cn2c(n1)C(CNCc1cccc3c1OCO3)CCC2` (stereo unspecified) yielded a cytotoxicity at 10 µM of -0.372%.

`CCn1nc(C)c2nc(C(C)C)nc(N3CCCC3)c21` gave a cytotoxicity at 10 µM of -1.61%.

`Cc1cccnc1C(Cc1ccsc1)NC(=O)Cn1cccnc1=O` (stereo unspecified) gave a cytotoxicity at 10 µM of 3.08%.

In the case of `O=C1CC[C@H]2[C@H](CCN2c2ncc(F)cn2)N1c1cccnc1`, the cytotoxicity at 10 µM was 0.864%.

With `CN(Cc1nc(C2CC2)no1)C(=O)CN1CC(c2ccccc2)CC1=O` (stereo unspecified) the cytotoxicity at 10 µM was 2.11%.

In the case of `COCCNC(=O)c1cc2c(c3ccccc3n2C)n1C(=O)N(C)C`, the cytotoxicity at 10 µM was -72.6%.

Work on `Cc1cc(C)n(C2CN(CC(=O)NC(C3CC3)C3CC3)C2)n1` yielded a cytotoxicity at 10 µM of -9.8%.

For `COCC(=O)NC(c1ccc(Cl)cc1)C(F)(F)F` (stereo unspecified), the cytotoxicity at 10 µM was 6.76%.

For `CC(=O)N(C)C(c1cccnc1)c1ccc(F)c(F)c1` (stereo unspecified), the cytotoxicity at 10 µM was -7.69%.

`CC(C)c1ncc(Cl)c(C(=O)N2CCN(C3CC3)CC2)n1` gave a cytotoxicity at 10 µM of 3.78%.

In the case of `Cc1nc(C(C)(C)C)sc1C(=O)NCCNc1ncccn1`, the cytotoxicity at 10 µM was -4.83%.

For `CCCS(=O)(=O)N1CCC(NC(=O)c2cc(C)c(CC)s2)CC1`, the cytotoxicity at 10 µM was 18.4%.

For `O=C(COC[C@H]1CC[C@H]2[C@H](CCN2c2ncccn2)O1)N1CCCC1`, the cytotoxicity at 10 µM was -7.41%.

Molecule `O=C(c1cnccn1)N1CCOCC2(CCN(C3CCOCC3)C2)C1` (stereo unspecified) has a cytotoxicity at 10 µM of -7.94%.

Work on `Cc1nncn1CCNC(=O)C(C)(C)c1cccc(C(F)(F)F)c1` yielded a cytotoxicity at 10 µM of 8.63%.

Molecule `O=C(c1ncccc1O)N1CCc2c(ncnc2N2CCOCC2)C1` has a cytotoxicity at 10 µM of -3.99%.

`CCc1ccc2nc(C)cc(C(=O)NC3CCNC3=O)c2c1` (stereo unspecified) gave a cytotoxicity at 10 µM of -4.65%.

For `O=C1CCc2cc(NC(=O)N3CCCN(Cc4cccs4)CC3)ccc21`, the cytotoxicity at 10 µM was -11.1%.

Work on `CC(C#N)CN(C)Cc1cc(Cl)cc2cccnc12` (stereo unspecified) yielded a cytotoxicity at 10 µM of -48.5%.

With `O=C(NCC(F)(F)F)C1CSCN1S(=O)(=O)c1ccc(F)cc1Cl` (stereo unspecified) the cytotoxicity at 10 µM was -12.8%.

`CCOC(=O)C1CCCN(Cc2c[nH]nc2-c2cc3ccccc3o2)C1` (stereo unspecified) showed a cytotoxicity at 10 µM of 3.16%.

For `COc1ccc(-c2nnsc2C(=O)N2CCC(C(N)=O)CC2)cc1`, the cytotoxicity at 10 µM was -1.7%.

Molecule `CN(C)Cc1cc(C2CCCCN2S(=O)(=O)c2cccc(Cl)c2)nn1C` (stereo unspecified) has a cytotoxicity at 10 µM of -8.63%.

In the case of `O=C(NCC1(O)COCCN(Cc2cccc(O)c2)C1)c1ccccn1` (stereo unspecified), the cytotoxicity at 10 µM was -4.29%.

`Cc1csc2c(C3CCCN(C(=O)CCn4ccnc4)C3)nc(C)n12` (stereo unspecified) showed a cytotoxicity at 10 µM of 16.9%.

With `CN(Cc1cc2n(n1)CCN(C(=O)[C@H]1CCCO1)C2)Cc1nccs1` the cytotoxicity at 10 µM was 7.92%.

Work on `Cc1nc(C(C)(C)NC(=O)Nc2ccncc2)no1` yielded a cytotoxicity at 10 µM of 9.32%.

`CCC1c2ccsc2CCN1C(=O)NCc1cc(C)on1` (stereo unspecified) gave a cytotoxicity at 10 µM of -10.2%.

With `CN1CC(=O)N(c2cnn(C)c2)CC12CCN(Cc1nccn1C)C2` (stereo unspecified) the cytotoxicity at 10 µM was -15.3%.

In the case of `Cc1nnc(Cn2cc(I)cc(C)c2=O)o1`, the cytotoxicity at 10 µM was 0.0894%.

With `Cc1occc1C(=O)Nc1ccnc(OC2CCOC2)c1` (stereo unspecified) the cytotoxicity at 10 µM was -12.8%.

`O=C(c1sccc1C1CC1)N1CCN(c2ncccn2)CC1` showed a cytotoxicity at 10 µM of -6.87%.

In the case of `Cc1cccc(NC(=O)C2CSc3ncc(C)c(=O)n3C2)n1` (stereo unspecified), the cytotoxicity at 10 µM was 0.0115%.

Work on `CN1CCN([C@H]2COC[C@@H]3CN(Cc4cccnc4)C[C@@H]32)CC1` yielded a cytotoxicity at 10 µM of -77.9%.

In the case of `CCC(c1nc(CC(C)C)nn1-c1ccccn1)n1cccn1` (stereo unspecified), the cytotoxicity at 10 µM was -8.74%.

Molecule `COCc1cn(C2CCN(Cc3ccc(Cl)s3)CC2)nn1` has a cytotoxicity at 10 µM of 5.43%.

Molecule `Cc1nc(CN2CCc3c(nc(C4CC4)n3C)C2)nc2ccccc12` has a cytotoxicity at 10 µM of 7.36%.

`Cc1nc(NC(=O)C(C)S(C)(=O)=O)sc1Cc1ccccc1F` (stereo unspecified) showed a cytotoxicity at 10 µM of 9.8%.

In the case of `CC(=O)N[C@@H](CC(C)C)C(=O)N1CCC(n2cc(C(C)(C)N)nn2)CC1`, the cytotoxicity at 10 µM was -11.7%.

In the case of `Cc1ccc(C(O)CNC(=O)c2cccnc2O)cc1` (stereo unspecified), the cytotoxicity at 10 µM was 11%.

Work on `O=c1c2c[nH]c(N3CCOCC3)nc-2cn1-c1ccc2c(c1)OCO2` yielded a cytotoxicity at 10 µM of -13.1%.

In the case of `CN(C)C(=O)C1CCN(Cn2nc(-c3ccc(F)cc3)oc2=O)CC1`, the cytotoxicity at 10 µM was -2.06%.

In the case of `O=C(c1ccnnc1)N1CC[C@]2(C[C@H](Oc3ncccc3F)CO2)C1`, the cytotoxicity at 10 µM was 3.42%.

In the case of `COCCCN(C)C(=O)c1nnn(-c2ccccc2Cl)c1C`, the cytotoxicity at 10 µM was 9.38%.

Molecule `CN1CCN(Cc2cnc3n2CCN(Cc2cccnc2)CC3)CC1` has a cytotoxicity at 10 µM of 6.26%.

With `OCc1ccc(CN(CCCn2ccnc2)Cc2ccncc2)o1` the cytotoxicity at 10 µM was -4.41%.

In the case of `O=C(c1cccc(-c2ccc(F)cc2)c1)N1CCCC(O)(CO)CC1` (stereo unspecified), the cytotoxicity at 10 µM was -4.77%.

In the case of `O=C(Nc1ccccc1F)c1nn(C2CCS(=O)(=O)C2)c2c1CCCC2` (stereo unspecified), the cytotoxicity at 10 µM was 6.17%.

In the case of `OCC(CO)N1CCC(c2nccnc2Nc2cnccn2)CC1`, the cytotoxicity at 10 µM was -10.5%.

For `CCN(CC)C(=O)C1CCN(C(=O)Nc2cccnc2OC)CC1`, the cytotoxicity at 10 µM was 19%.

For `Nc1cc(N2CCOCC(Cc3ccc4[nH]ccc4c3)C2)ncn1` (stereo unspecified), the cytotoxicity at 10 µM was -5.69%.

In the case of `Cc1cnc(N2CC[C@@H]3O[C@H](COCc4ccccn4)CC[C@@H]32)nc1`, the cytotoxicity at 10 µM was -76.3%.

Molecule `Cc1nc(Nc2nccs2)cc(C2CCCN2)n1` (stereo unspecified) has a cytotoxicity at 10 µM of 63%.

In the case of `Cc1ccccc1S(=O)(=O)N(C)[C@@H]1CC[C@@H](n2ccnc2C)[C@@H]1O`, the cytotoxicity at 10 µM was -1.07%.

`CCOCCN1CCN(CCc2nc3ccccc3c(=O)[nH]2)CC1` showed a cytotoxicity at 10 µM of 4.12%.

Work on `O=C(CNC(=O)N1CCc2c([nH]c3ccc(Cl)cc23)C1)NCCCO` yielded a cytotoxicity at 10 µM of 5.36%.

`Cc1cc(C(=O)NCc2cccn2C)nn1C` showed a cytotoxicity at 10 µM of 1.21%.

`CC(C)NC(=O)CCN1CCC(C(=O)c2cc(F)ccc2F)CC1` gave a cytotoxicity at 10 µM of -25%.

Work on `CCOCCCNC(=O)CN(c1cc(C)cc(C)c1)S(C)(=O)=O` yielded a cytotoxicity at 10 µM of 4.48%.

In the case of `O=S(=O)(NCCc1nc(-c2cccnc2)n[nH]1)NCc1ccccc1`, the cytotoxicity at 10 µM was 7.02%.

Molecule `Cc1ccc(S(C)(=O)=O)cc1C(=O)NS(C)(=O)=O` has a cytotoxicity at 10 µM of -11.4%.

For `Cc1ncc2c(n1)CCN(C(=O)Cc1c(C)noc1C)C2`, the cytotoxicity at 10 µM was -8.55%.

With `O=C(c1ccco1)N1CCC2(CCCN(c3ncccn3)C2)C1` (stereo unspecified) the cytotoxicity at 10 µM was -105%.

In the case of `CCOC(=O)c1ccc(CNC(=O)c2ccc(Cl)cn2)o1`, the cytotoxicity at 10 µM was 6.72%.

With `O=C(O)Cc1cccc(-n2ccnc2-c2ccc(Cl)s2)c1` the cytotoxicity at 10 µM was 0.185%.

Work on `Cc1nc(C2CCCN2C(=O)CCc2ccccc2)ncc1C(N)=O` (stereo unspecified) yielded a cytotoxicity at 10 µM of -19.5%.

Work on `O=C(Nc1cccnc1N1CCSCC1)c1ccc2c(c1)CCO2` yielded a cytotoxicity at 10 µM of -0.678%.

`CN(C)c1cc(CNC(=O)c2cccc(F)c2)ccn1` showed a cytotoxicity at 10 µM of -13.5%.

With `Cc1cnc(C)c(N2CCN(CCCc3ccncc3)CC2)n1` the cytotoxicity at 10 µM was -15.4%.

Work on `CCCN1CCC=C(C2c3nc[nH]c3CCN2C(=O)c2ccco2)C1` (stereo unspecified) yielded a cytotoxicity at 10 µM of 1.33%.

In the case of `Cc1ncc(C(=O)N2CCCC2(C)C(=O)N2CCOCC2)c(C)n1` (stereo unspecified), the cytotoxicity at 10 µM was -0.681%.

Work on `Cc1ccc(C2(O)CCN(C(=O)c3sccc3S(N)(=O)=O)CC2)nc1` yielded a cytotoxicity at 10 µM of -3.3%.
